The values below come from ChEMBL document CHEMBL4825669, “Synthesis, Molecular Pharmacology, and Structure-Activity Relationships of 3-(Indanoyl)indoles as Selective Cannabinoid Type 2 Receptor Antagonists” (J Med Chem, 2021).

Assay [1] deals with T1, Cannabinoid receptor 2 (Homo sapiens, UniProt P34972). In words: Antagonist activity at human CB2 receptor expressed in CHO cell membrane assessed as stimulation of [35S]GTPgammaS binding at 10 uM by liquid scintillation spectrophotometry. In kind it is functional, cell membranes. More on the design: scale not given: the % may be the effect or the level left. In short, it runs like this: (§1)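 CHO cell membranes expressing hCB2, 25 or 50 µg protein, incubated in triplicate with 0.1 nM [35S]GTPγS. Buffer: 20 mM HEPES, 100 mM NaCl, 10 mM MgCl2, 0.05% BSA, 20 units/L adenosine deaminase. Reaction 30 min at 30 °C, stopped by filtration on GF/B with ice-cold washes, counted by liquid scintillation. Nonspecific binding set with 10 μM unlabelled GTPγS.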
For orientation: GTPγS is a poorly hydrolysed GTP analogue; its binding reports G protein activation.

Assay [2] deals with T1, Cannabinoid receptor 2. In words: Displacement of [3H]-CP55940 from human CB2 receptor expressed in CHO cells at 1 uM incubated for 90 mins by liquid scintillation spectrophotometry relative to control. In kind it is cell-based. In short, it runs like this: (§2)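 Membrane protein was 100 μg for CHO-hCB1 and 50 μg for CHO-hCB2. Incubation 90 min at room temperature. Nonspecific binding set with 10 μM WIN-55,212-2. Stopped by GF/B filtration with three ice-cold washes, then liquid scintillation counting.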
On the technique in general: Displacement assays read how much labelled ligand stays bound in the presence of the test substance.

Assay [3] deals with T2, Cannabinoid receptor 1 (Homo sapiens, UniProt P21554). In words: Displacement of [3H]-CP55940 from human CB1 receptor expressed in CHO cells at 1 uM incubated for 90 mins by liquid scintillation spectrophotometry relative to control. Format: cell-based. In short, it runs like this: as §2
The subject of assay [4] is CHO. Nature of the assay: Selectivity index, ratio of Ki for human CB1 receptor expressed in CHO cells to Ki for human CB2 receptor expressed in CHO cells. In kind it is cell-based.
The target of assay [5] is T1, Cannabinoid receptor 2. Nature of the assay: Displacement of [3H]-CP55940 from human CB2 receptor expressed in CHO cells incubated for 90 mins by liquid scintillation spectrophotometry relative to control. In kind it is cell-based. In short, it runs like this: as §2
In assay [6] the target is T2, Cannabinoid receptor 1. Nature of the assay: Displacement of [3H]-CP55940 from human CB1 receptor expressed in CHO cells incubated for 90 mins by liquid scintillation spectrophotometry relative to control. Format: cell-based. The method in brief: as §2
Assay [7] has as its target T2, Cannabinoid receptor 1. Nature of the assay: Binding affinity to human CB1 receptor assessed as free binding energy. Format: cell-based. Conditions: CHO, filed as antagonist.
Assay [8] deals with T1, Cannabinoid receptor 2. Nature of the assay: Binding affinity to human CB2 receptor assessed as free binding energy. Format: cell-based. Conditions: CHO, filed as antagonist.
Assay [9] has as its target T1, Cannabinoid receptor 2. Nature of the assay: Antagonist activity at human CB2 receptor expressed in CHO cell membrane assessed as reduction in CP55940-induced [35S]GTPgammaS binding by liquid scintillation spectrophotometry. Format: functional, cell membranes. In short, it runs like this:
as §1

Molecules are shown by their SMILES.

T1 sequence (P34972 whole entry): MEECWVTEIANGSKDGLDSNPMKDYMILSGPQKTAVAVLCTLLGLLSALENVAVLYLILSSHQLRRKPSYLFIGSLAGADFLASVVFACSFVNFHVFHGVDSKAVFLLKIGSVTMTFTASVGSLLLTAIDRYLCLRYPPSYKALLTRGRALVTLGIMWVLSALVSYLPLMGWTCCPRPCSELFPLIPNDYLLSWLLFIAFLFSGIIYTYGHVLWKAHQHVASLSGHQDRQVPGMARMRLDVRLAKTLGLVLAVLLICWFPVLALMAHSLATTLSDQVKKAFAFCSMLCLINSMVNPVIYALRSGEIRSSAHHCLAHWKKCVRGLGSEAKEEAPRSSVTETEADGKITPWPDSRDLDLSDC
T2 sequence (P21554 whole entry): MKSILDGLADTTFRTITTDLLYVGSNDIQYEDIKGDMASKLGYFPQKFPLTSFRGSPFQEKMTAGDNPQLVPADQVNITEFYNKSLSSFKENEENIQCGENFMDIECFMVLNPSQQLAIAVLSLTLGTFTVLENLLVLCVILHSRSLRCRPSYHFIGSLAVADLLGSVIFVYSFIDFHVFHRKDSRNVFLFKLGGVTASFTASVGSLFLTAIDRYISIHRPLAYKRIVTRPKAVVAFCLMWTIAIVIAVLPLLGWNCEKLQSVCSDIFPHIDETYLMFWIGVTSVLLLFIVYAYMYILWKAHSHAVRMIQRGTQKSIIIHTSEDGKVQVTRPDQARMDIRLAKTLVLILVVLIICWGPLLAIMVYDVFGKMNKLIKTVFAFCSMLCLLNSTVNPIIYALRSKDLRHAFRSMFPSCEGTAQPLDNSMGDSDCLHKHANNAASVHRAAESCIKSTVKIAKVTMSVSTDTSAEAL

For the compound `CCCCCCn1cc(C(=O)c2ccc3c(c2)CC(C)(C)C3)c2ccccc21`, the Activity in [1] (filed as antagonist) was 102%; in assay [2] (filed as antagonist) it was 83.6%; in [3] (filed as antagonist), 79.1%.

For the compound `C=CCCCn1c(C)c(C(=O)c2ccc3c(c2)CC(C)(C)C3)c2ccccc21`, the Activity amounted to 86.4% in assay [2] (filed as antagonist) and 38.6% in assay [3].

In the case of `C#CCn1c(C)c(C(=O)c2ccc3c(c2)CC(C)(C)C3)c2ccccc21`, the values for the Activity in assay [2] (filed as antagonist) and in [3] (filed as antagonist) were 63% and 51.9%, respectively.

In the case of `Cc1c(C(=O)c2ccc3c(c2)CC(C)(C)C3)c2ccccc2n1Cc1ccc(F)cc1`, the Activity in [2] was found to be 48.8%; in assay [3], 38.4%.

In the case of `CCCn1c(C)c(C(=O)c2ccc3c(c2)CC(C)(C)C3)c2ccccc21`, the Activity in assay [2] (filed as antagonist) was 73.9%; in assay [3] it was 44.4%.

For `CC(C)Cn1cc(C(=O)c2ccc3c(c2)CC(C)(C)C3)c2ccccc21`, the Activity in assay [2] (filed as antagonist) amounted to 83.1%; in assay [3] (filed as antagonist) it was 422%.

In the case of `CCCCCCn1c(C)c(C(=O)c2ccc3c(c2)CC(C)(C)C3)c2ccccc21`, the Activity amounted to 55% in assay [2] (filed as antagonist) and 26.2% in assay [3].

Turning to `C=CCn1cc(C(=O)c2ccc3c(c2)CC(C)(C)C3)c2ccccc21`, the Activity in assay [2] (filed as antagonist) stood at 60.6%; in [3], 16%.

For `CCOC(=O)Cn1cc(C(=O)c2ccc3c(c2)CC(C)(C)C3)c2ccccc21`, the results for the Activity in assay [2] and in assay [3] were 18% and 19.4%, respectively.

As for `CC1(C)Cc2ccc(C(=O)c3c[nH]c4ccccc34)cc2C1`, the Activity in assay [2] turned out to be 22.2%; in assay [3], 9.4%.

`CCC#CCn1c(C)c(C(=O)c2ccc3c(c2)CC(C)(C)C3)c2ccccc21`: the Activity in [2] stood at 30.2%; in assay [3], 16.4%.

In the case of `CCC#CCn1cc(C(=O)c2ccc3c(c2)CC(C)(C)C3)c2ccccc21`, the values for the Activity in assay [2] (filed as antagonist) and in assay [3] (filed as antagonist) were 65.9% and 55.6%, respectively.

On to `CCCCCn1cc(C(=O)c2cccc3ccccc23)c2ccccc21`, for which the Selectivity Index in assay [4] turned out to be 3.1. The Ki in assay [5] came out at 2.94 nM; in assay [6], 9 nM.

As to `CC1(C)Cc2ccc(C(=O)c3cn(Cc4ccc(F)cc4)c4ccccc34)cc2C1`, the figures for the Activity in assay [1] (filed as antagonist), in assay [2] (filed as antagonist) and in assay [3] (filed as antagonist) were 90%, 92.3% and 88%, respectively.

As for `CCCn1cc(C(=O)c2ccc3c(c2)CC(C)(C)C3)c2ccccc21`, in assay [4], the Selectivity Index worked out at 19.7. The deltaG in assay [7] was -7.68 kcal/mol; in [8], -9.45 kcal/mol. In addition, the Activity in assay [1] (filed as antagonist) was found to be 99%; in assay [2] (filed as antagonist), 90.5%; in assay [3], 47.4%. The Ki in [5] amounted to 130 nM; in assay [6], 2560 nM.

Take `COc1ccc(C(=O)c2c(C)n(CCN3CCOCC3)c3cc(I)ccc23)cc1`: the Activity in assay [1] came to 67%.

In the case of `CC1(C)Cc2ccc(C(=O)c3cn(Cc4ccccc4)c4ccccc34)cc2C1`, the Activity in [1] (filed as antagonist) was determined as 87%; in [2] (filed as antagonist), 84.6%; in assay [3] (filed as antagonist), 69.2%.

In the case of `C#CCCCn1c(C)c(C(=O)c2ccc3c(c2)CC(C)(C)C3)c2ccccc21`, the deltaG in [7] is -7.85 °C; in [8] it was -9.89. Besides, the Activity in assay [1] (filed as antagonist) was 121%; in assay [2] (filed as antagonist), 93.1%; in [3] it was 41.9%. For the same compound, the Ki in assay [5] came to 62.5 nM; in assay [6] it was 1900 nM.

For `C=CCCCn1cc(C(=O)c2ccc3c(c2)CC(C)(C)C3)c2ccccc21`, the deltaG in assay [7] is -9.36 °C; in assay [8], -10.7. Further, the Activity in [1] (filed as antagonist) amounted to 92%; in assay [2] (filed as antagonist) it was 95.2%; in assay [3] (filed as antagonist) it was 80%. Further, the Ki in assay [5] stood at 15.6 nM; in assay [6], 152 nM.

On to `CC/C=C/Cn1cc(C(=O)c2ccc3c(c2)CC(C)(C)C3)c2ccccc21`, for which the Activity in assay [1] (filed as antagonist) was 81%; in assay [2] (filed as antagonist) it was 86.9%; in assay [3] (filed as antagonist), 84.2%.

Regarding `CCCCn1c(C)c(C(=O)c2ccc3c(c2)CC(C)(C)C3)c2ccccc21`, the results for the Activity in [2] (filed as antagonist) and in assay [3] were 85.4% and 43.5%, respectively.

Take `CCCCCn1c(C)c(C(=O)c2ccc3c(c2)CC(C)(C)C3)c2ccccc21`: the Activity amounted to 83.6% in [2] (filed as antagonist) and 53.8% in assay [3] (filed as antagonist).

As to `CCCCCn1cc(C(=O)c2ccc3c(c2)CC(C)(C)C3)c2ccccc21`, in assay [4], the Selectivity Index came out at 7.9. Moreover, the deltaG is -10.2 kcal/mol in assay [7] and -11.5 kcal/mol in assay [8]. Further, the Activity was 108% in assay [1] (filed as antagonist), 99.8% in [2] (filed as antagonist) and 93.4% in assay [3] (filed as antagonist). The Ki in [5] came to 4.9 nM; in assay [6] it was 38.8 nM. Further, the half-inhibitory concentration (IC50) in assay [9] was 1800 nM. Besides, the Kb in assay [9] (filed as antagonist) turned out to be 9.7 nM.

With `Cc1c(C(=O)c2ccc3c(c2)CC(C)(C)C3)c2ccccc2n1Cc1ccccc1`, the Activity in assay [2] (filed as antagonist) worked out at 51.2%; in [3], 18.1%.

`CC/C=C\Cn1cc(C(=O)c2ccc3c(c2)CC(C)(C)C3)c2ccccc21`: the Activity was found to be 106% in [1] (filed as antagonist), 86.4% in assay [2] (filed as antagonist) and 60.7% in assay [3] (filed as antagonist).

On to `C#CCn1cc(C(=O)c2ccc3c(c2)CC(C)(C)C3)c2ccccc21`, for which the Activity in assay [2] (filed as antagonist) stood at 56%; in assay [3] it was 33.4%.

For the compound `CCCCn1cc(C(=O)c2ccc3c(c2)CC(C)(C)C3)c2ccccc21`, the Activity in assay [1] (filed as antagonist) was 102%; in assay [2] (filed as antagonist), 92.9%; in [3] (filed as antagonist) it was 82.7%.

Take `C#CCCCn1cc(C(=O)c2ccc3c(c2)CC(C)(C)C3)c2ccccc21`: the deltaG in assay [7] is -8.91 °C; in [8], -10.5. Also, the Activity is 96% in assay [1] (filed as antagonist), 92.8% in assay [2] (filed as antagonist) and 71% in [3] (filed as antagonist). Further, the Ki in [5] is 24 nM; in assay [6] it was 325 nM.

For the compound `CCCCCn1cc(C(=O)c2cccc3c2CC(C)(C)C3)c2ccccc21`, the Selectivity Index in assay [4] was 1.1. Moreover, the deltaG in [7] is -12.1 kcal/mol; in assay [8] it was -12.2 kcal/mol. The Activity in assay [1] (filed as antagonist) came out at 134%; in assay [2] (filed as antagonist) it was 94.1%; in [3] (filed as antagonist), 85.7%. Besides, the Ki is 1.36 nM in assay [5] and 1.46 nM in assay [6].

Turning to `CC/C=C/Cn1c(C)c(C(=O)c2ccc3c(c2)CC(C)(C)C3)c2ccccc21`, the Activity in assay [2] (filed as antagonist) was found to be 73.7%; in assay [3], 35.1%.

With `Cn1cc(C(=O)c2ccc3c(c2)CC(C)(C)C3)c2ccccc21`, the Activity was found to be 23.9% in assay [2] and 10.8% in assay [3].

Turning to `CC/C=C\Cn1c(C)c(C(=O)c2ccc3c(c2)CC(C)(C)C3)c2ccccc21`, the Activity in assay [2] (filed as antagonist) is 82.9%; in assay [3], 43%.

For orientation: Ki means a measure of affinity in units of concentration, obtained from inhibition or displacement. One may read the IC50 as the midpoint of a concentration-inhibition curve. The term Kb denotes the affinity of an antagonist, worked out from how it opposes an agonist.
